Experiment [1] concerns the target T1, Glutamate receptor ionotropic, NMDA 2B (Rattus norvegicus, UniProt Q00960). Kind of experiment: Antagonist activity at NR2B NMDA receptor in Wistar rat neocortical cells assessed as inhibition of NMDA-evoked elevation of intracellular calcium concentration. The format is functional, cell-based. The gist of the method: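 Rat primary neocortical cultures (trypsinised cortex, poly-D-lysine coated wells, glial proliferation stopped with […], serum-free N2 medium) used after 3-10 days in vitro. Compound added (<0.1% DMSO), 5 min baseline, then 40 µM NMDA and 5 min fluorescence recording.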
For orientation: A change in cytosolic calcium serves as a functional read-out for many receptors and channels.

The target in experiment [2] is T1, Glutamate receptor ionotropic, NMDA 2B. Kind of experiment: Displacement of [3H]Ro 25,6981 from NR2B NMDA receptor in rat forebrain. The gist of the method: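 Rat forebrain membranes were washed and suspended in 5 mM TRIS-HCl, pH 7.4, at 1 mg protein/mL. They were incubated 2 h at room temperature with 4 nM [3H]Ro-25,6981 and at least seven compound concentrations. Nonspecific binding was defined with 10 µM Ro-25,6981. Bound and free ligand were separated by GF/B filtration, and filters were counted by liquid scintillation. Results were expressed as % inhibition of specific binding.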
For orientation: In a radioligand displacement assay an active substance lowers the binding of a labelled ligand.

For experiment [3], the system named is Mus musculus. Kind of experiment: Inhibition of formalin induced nociception in ip dosed NMRI mouse by measuring pain-related licking behavior in late phase. The format is functional. The method, boiled down: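 Mouse formalin test: 20 µL 1% formalin in 0.9% saline injected s.c. into the dorsal right hindpaw. Compound given i.p. Pain-related licking scored at the peak of the second (persistent, 10-60 min) phase. ED50 reported.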

The test system of experiment [4] is Mus musculus. Kind of experiment: Inhibition of formalin induced nociception in orally dosed NMRI mouse by measuring pain-related licking behavior in late phase. Conditions: po. Format: functional. The method, boiled down:
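Mice fasted 14-16 h with free 20% glucose. Compound or vehicle (5% Tween 80) given orally 15 min before s.c. injection of 20 µL 1% formalin in 0.9% saline into the dorsal right hindpaw. Licking measured at the peak of the second phase (10-60 min). ED50 reported.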

This note sets out measurements from ChEMBL document CHEMBL1142862, “Selective NR1/2B N-methyl-D-aspartate receptor antagonists among indole-2-carboxamides and benzimidazole-2-carboxamides” (J Med Chem, 2007).

Some results are limits rather than exact numbers.

T1 sequence (Q00960 whole entry): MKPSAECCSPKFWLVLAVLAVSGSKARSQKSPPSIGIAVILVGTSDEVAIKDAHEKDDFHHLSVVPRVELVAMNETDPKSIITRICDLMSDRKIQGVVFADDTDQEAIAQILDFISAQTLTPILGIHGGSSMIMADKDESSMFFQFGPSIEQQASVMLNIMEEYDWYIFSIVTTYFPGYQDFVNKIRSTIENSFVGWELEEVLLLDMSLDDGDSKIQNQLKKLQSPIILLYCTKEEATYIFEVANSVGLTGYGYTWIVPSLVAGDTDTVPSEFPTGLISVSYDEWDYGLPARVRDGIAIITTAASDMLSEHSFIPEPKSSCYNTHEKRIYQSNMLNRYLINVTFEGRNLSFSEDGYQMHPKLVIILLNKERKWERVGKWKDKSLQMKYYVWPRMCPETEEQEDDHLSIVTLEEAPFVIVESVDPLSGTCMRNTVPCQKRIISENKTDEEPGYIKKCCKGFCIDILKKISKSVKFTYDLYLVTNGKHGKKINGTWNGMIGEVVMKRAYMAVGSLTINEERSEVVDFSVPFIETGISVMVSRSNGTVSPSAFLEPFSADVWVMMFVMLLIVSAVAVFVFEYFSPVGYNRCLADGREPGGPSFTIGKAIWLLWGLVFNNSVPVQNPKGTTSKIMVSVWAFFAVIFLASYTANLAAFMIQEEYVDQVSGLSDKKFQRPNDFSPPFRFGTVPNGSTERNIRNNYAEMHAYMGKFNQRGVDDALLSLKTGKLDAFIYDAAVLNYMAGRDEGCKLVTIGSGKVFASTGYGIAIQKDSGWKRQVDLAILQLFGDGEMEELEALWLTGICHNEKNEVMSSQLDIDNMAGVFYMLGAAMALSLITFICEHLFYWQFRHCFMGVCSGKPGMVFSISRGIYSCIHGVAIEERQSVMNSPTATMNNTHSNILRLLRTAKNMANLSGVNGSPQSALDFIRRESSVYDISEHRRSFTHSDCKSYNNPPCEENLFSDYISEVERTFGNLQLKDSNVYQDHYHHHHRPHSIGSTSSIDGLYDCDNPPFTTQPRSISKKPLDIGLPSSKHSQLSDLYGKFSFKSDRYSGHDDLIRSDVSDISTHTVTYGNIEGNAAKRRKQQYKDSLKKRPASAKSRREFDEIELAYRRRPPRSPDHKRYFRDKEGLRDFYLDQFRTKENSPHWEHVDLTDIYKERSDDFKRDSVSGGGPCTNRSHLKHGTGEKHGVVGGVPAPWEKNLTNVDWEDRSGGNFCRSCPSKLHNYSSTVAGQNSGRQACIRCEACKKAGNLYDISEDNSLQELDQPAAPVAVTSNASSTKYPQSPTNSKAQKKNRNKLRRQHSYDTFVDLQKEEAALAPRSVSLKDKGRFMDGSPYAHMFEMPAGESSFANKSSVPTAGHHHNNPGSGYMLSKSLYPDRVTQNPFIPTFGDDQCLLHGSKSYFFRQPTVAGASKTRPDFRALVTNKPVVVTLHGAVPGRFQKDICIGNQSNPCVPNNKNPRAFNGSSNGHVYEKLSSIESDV

On to `O=C(c1cc2cccc(O)c2[nH]1)N1CCC(Cc2ccccc2)CC1`, for which the 50% inhibitory concentration (IC50) (usually the concentration that inhibits the measured activity by half) in experiment [1] is 165 nM; in experiment [2], 380 nM. In the case of `O=C(c1cc2cc(O)cc(O)c2[nH]1)N1CCC(Cc2ccccc2)CC1`, the IC50 in experiment [1] turned out to be 31 nM; in experiment [2], 106 nM. With `O=C(c1cc2c(O)cccc2[nH]1)N1CCC(Cc2ccccc2)CC1`, the IC50 was determined as 16 nM in experiment [1] and 18 nM in experiment [2]. For `O=C(c1cc2cc(O)ccc2[nH]1)N1CCC(Cc2ccccc2)CC1`, in that order: 25 nM and 31 nM. The corresponding values for `O=C(c1cc2c(O)cc(O)cc2[nH]1)N1CCC(Cc2ccccc2)CC1` are 6.5 nM and 6 nM. In the case of `COc1ccc(CC2CCCCN2C(=O)c2cc3ccc(O)cc3[nH]2)cc1` (configuration not stated), the IC50 in experiment [1] was above 8000 nM. Still for that read-out and setting: in the case of `O=C(c1nc2cc3[nH]c(=O)oc3cc2[nH]1)N1CCC(Cc2ccccc2)CC1` it was 193 nM. On to `Cc1ccc(OC2CCN(C(=O)c3nc4cc(O)ccc4[nH]3)CC2)cc1`, for which the half-inhibitory concentration (IC50) amounted to 1.1 nM in experiment [1] and 3 nM in experiment [2]. `O=C(c1cc2c(ccc3[nH]ncc32)[nH]1)N1CCC(Cc2ccccc2)CC1`: the concentration for half-maximal inhibition (IC50) came out at 20 nM in experiment [1] and 5 nM in experiment [2]. In the case of `N=C(c1cc2ccc(O)cc2[nH]1)N1CCC(Cc2ccccc2)CC1`, the IC50 was 8.5 nM in experiment [1] and 10 nM in experiment [2]. The molecule `CS(=O)(=O)Nc1cccc2[nH]c(C(=O)N3CCC(Cc4ccccc4)CC3)cc12` displayed an IC50 in experiment [2] of 215 nM. Take `O=C(c1nc2cc(O)ccc2[nH]1)N1CCC(Oc2ccc(F)cc2)CC1`: the IC50 in experiment [1] turned out to be 2.9 nM; in experiment [2] it was 6 nM. Take `Oc1ccc2cc(CN3CCC(Cc4ccccc4)CC3)[nH]c2c1`: the half-inhibitory concentration (IC50) in experiment [1] was 1160 nM. `O=S(=O)(c1cc2ccc(O)cc2[nH]1)N1CCC(Cc2ccccc2)CC1`: the concentration for half-maximal inhibition (IC50) in experiment [1] is above 8000 nM. In experiment [2], `O=C(c1cc2ccc(O)cc2o1)N1CCC(Cc2ccccc2)CC1` displayed a half-inhibitory concentration (IC50) above 10000 nM. With `Nc1ccc2cc(C(=O)N3CCC(Cc4ccccc4)CC3)[nH]c2c1`, the IC50 in experiment [1] amounted to 627 nM.

Turning to `O=C(c1ccccc1)C1CCN(C(=O)c2cc3ccc(O)cc3[nH]2)CC1`, the IC50 in experiment [1] was 744 nM. Consider `O=C(c1cc2ccc(O)cc2[nH]1)N1CCC(C(O)c2ccccc2)CC1` (configuration not stated), for which the IC50 in experiment [1] turned out to be 111 nM; in experiment [2] it was 60 nM. The corresponding values for `CS(=O)(=O)Nc1ccc2cc(C(=O)N3CCC(Cc4ccccc4)CC3)[nH]c2c1` are 30 nM and 9 nM. For `CS(=O)(=O)Nc1ccc2[nH]c(C(=O)N3CCC(Cc4ccccc4)CC3)cc2c1`, in that order: 631 nM and 1540 nM. `COc1ccccc1CC1CCN(C(=O)c2cc3ccc(O)cc3[nH]2)CC1`: in experiment [1], the IC50 amounted to 249 nM. `O=C(c1cc2cc(O)ccc2o1)N1CCC(Cc2ccccc2)CC1`: the results for the half-inhibitory concentration (IC50) in experiment [1] and in experiment [2] were 1900 nM and above 10000 nM, respectively. Regarding `Cc1cccc(CC2CCN(C(=O)c3nc4cc(O)ccc4[nH]3)CC2)c1`, the values for the IC50 in experiment [1] and in experiment [2] were 2.4 nM and 5 nM, respectively. For `COc1cccc(CC2CCN(C(=O)c3nc4cc(O)ccc4[nH]3)CC2)c1`, the concentration for half-maximal inhibition (IC50) turned out to be 2.5 nM in experiment [1] and 3 nM in experiment [2]. Take `O=C(c1cc2ccc(O)cc2[nH]1)N1CCC(Cc2cccc(F)c2)CC1`: the half-maximal inhibitory concentration (IC50) in experiment [1] came out at 38 nM; in experiment [2], 31 nM. `C[C@@H](CN1CCC(Cc2ccccc2)CC1)[C@@H](O)c1ccc(O)cc1`: the concentration for half-maximal inhibition (IC50) in experiment [1] was 159 nM. The ED50 (commonly the midpoint of the dose-response relation) in experiment [3] was 5.1 mg/kg. Regarding `O=C(c1cc2ccc(O)cc2[nH]1)N1CCC(Cc2ccccc2)CC1`, the ED50 in experiment [4] was 1.7 mg/kg. For the molecule `O=C(c1cc2ccc(O)cc2[nH]1)N1CCC(c2ccccc2)CC1`, the IC50 in experiment [1] was above 8000 nM. For `O=C(c1cc2ccc(O)cc2[nH]1)N1CCC(CCc2ccccc2)CC1`, the IC50 in experiment [1] is 875 nM; in experiment [2], 359 nM.

Consider `Cn1c(C(=O)N2CCC(Cc3ccccc3)CC2)cc2ccc(O)cc21`, for which the IC50 in experiment [1] was 5770 nM. In the case of `O=C(c1cc2c(NCc3ccccc3)cccc2[nH]1)N1CCC(Cc2ccccc2)CC1`, the figures for the IC50 in experiment [1] and in experiment [2] were 47 nM and 191 nM, respectively.

Consider `O=C(c1cc2ccc(O)cc2[nH]1)N1CCC(Cc2ccc(F)cc2)CC1`, for which the half-maximal inhibitory concentration (IC50) in experiment [1] came to 90 nM; in experiment [2] it was 12 nM.

`Nc1cccc2[nH]c(C(=O)N3CCC(Cc4ccccc4)CC3)cc12`: the IC50 in experiment [1] was 4.3 nM; in experiment [2] it was 12 nM. The molecule `O=C(c1cc2cc3[nH]c(=O)oc3cc2[nH]1)N1CCC(Cc2ccccc2)CC1` gave an IC50 in experiment [2] of 23 nM.

For the molecule `Nc1ccc2[nH]c(C(=O)N3CCC(Cc4ccccc4)CC3)nc2c1`, the 50% inhibitory concentration (IC50) in experiment [1] worked out at 40 nM; in experiment [2], 143 nM. As for `O=C(c1cc2cc(O)ccc2s1)N1CCC(Cc2ccccc2)CC1`, the IC50 was 5610 nM in experiment [1] and above 10000 nM in experiment [2]. Turning to `Cc1ccc(CC2CCN(C(=O)c3cc4ccc(O)cc4[nH]3)CC2)cc1`, the IC50 in experiment [1] was 208 nM; in experiment [2] it was 28 nM. For `COc1ccc(CC2CCN(C(=O)c3cc4ccc(O)cc4[nH]3)CC2)cc1`, in that order: 80 nM and 17 nM. For `O=C(c1cc2c(ccc3[nH]cnc32)[nH]1)N1CCC(Cc2ccccc2)CC1`, in that order: 50 nM and 6 nM. On to `O=C(c1nc2cc(O)ccc2[nH]1)N1CCC(Oc2ccc(Cl)cc2)CC1`, for which the IC50 was found to be 1.7 nM in experiment [1] and 14 nM in experiment [2]. On to `O=C(c1nc2c(O)ccc(O)c2[nH]1)N1CCC(Cc2ccccc2)CC1`, for which the IC50 in experiment [1] worked out at 3 nM; in experiment [2], 10 nM. Consider `Nc1ccc2[nH]c(C(=O)N3CCC(Cc4ccccc4)CC3)cc2c1`, for which the IC50 in experiment [1] amounted to 596 nM. In the case of `O=C(c1cc2c(ccc3cn[nH]c32)[nH]1)N1CCC(Cc2ccccc2)CC1`, the IC50 in experiment [1] was 58 nM; in experiment [2], 64 nM. With `O=C(c1nc2ccc(O)cc2s1)N1CCC(Cc2ccccc2)CC1`, the IC50 in experiment [1] is 2600 nM. Regarding `O=C(c1cc2ccc(O)cc2[nH]1)N1CCC(OCc2ccccc2)CC1`, the IC50 in experiment [1] was found to be 16 nM; in experiment [2], 47 nM.

Take `CS(=O)(=O)Nc1ccc2[nH]c(C(=O)N3CCC(Cc4ccccc4)CC3)nc2c1`: the IC50 in experiment [1] was found to be 1.3 nM; in experiment [2], 3 nM. As to `O=C(c1cc2ccc(O)cc2[nH]1)N1CCC(Oc2ccccc2)CC1`, the IC50 in experiment [1] amounted to 107 nM; in experiment [2], 89 nM. As for `CS(=O)(=O)Nc1ccc2nc(CN3CCC(Cc4ccccc4)CC3)[nH]c2c1`, the IC50 in experiment [1] was determined as 8.6 nM. In experiment [4], `O=c1[nH]c2ccc([S+]([O-])CCN3CCC(Cc4ccc(F)cc4)CC3)cc2o1` (configuration not stated) [BESONPRODIL] showed an ED50 of 2.4 mg/kg.

In turn, `C[C@@H]([C@@H](O)c1ccc(O)cc1)N1CCC(O)(c2ccccc2)CC1` [TRAXOPRODIL] displayed a median effective dose (ED50) in experiment [4] above 20 mg/kg.
